According to ChEMBL document CHEMBL3102692 (Bioorg Med Chem Lett, 2014):
Calls of active or inactive are those of the source. The rule behind the calls is not given here.

Legend:
Beta-secretase 1 [1] = biological target: T1, Beta-secretase 1 (Homo sapiens, UniProt P56817); test: Inhibition of recombinant BACE1 (unknown origin) at 1.3 mM
In short: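 Recombinant BACE1 was incubated with a synthetic dodecapeptide substrate carrying the Swedish-type BACE1 cleavage sequence, in 40 mM AcONa buffer (pH 4.0) with 10% glycerol, 10 mM DTT and 4 M NaCl. The reaction mixture was analysed by reversed-phase C18 HPLC using a 10–40% MeCN gradient over 30 min in aq 0.1% TFA. Inhibition was read from the decrease of the substrate.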

Beta-secretase 1 [2] = biological target: T1, Beta-secretase 1; test: Non-competitive inhibition of recombinant BACE1 (unknown origin) by Lineweaver-Burk plot analysis
Beta-secretase 1 [3] = biological target: T1, Beta-secretase 1; test: Inhibition of recombinant BACE1 (unknown origin) at 0.67 mM
Beta-secretase 1 [4] = biological target: T1, Beta-secretase 1; test: Inhibition of recombinant BACE1 (unknown origin)

T1 sequence (P56817 whole entry): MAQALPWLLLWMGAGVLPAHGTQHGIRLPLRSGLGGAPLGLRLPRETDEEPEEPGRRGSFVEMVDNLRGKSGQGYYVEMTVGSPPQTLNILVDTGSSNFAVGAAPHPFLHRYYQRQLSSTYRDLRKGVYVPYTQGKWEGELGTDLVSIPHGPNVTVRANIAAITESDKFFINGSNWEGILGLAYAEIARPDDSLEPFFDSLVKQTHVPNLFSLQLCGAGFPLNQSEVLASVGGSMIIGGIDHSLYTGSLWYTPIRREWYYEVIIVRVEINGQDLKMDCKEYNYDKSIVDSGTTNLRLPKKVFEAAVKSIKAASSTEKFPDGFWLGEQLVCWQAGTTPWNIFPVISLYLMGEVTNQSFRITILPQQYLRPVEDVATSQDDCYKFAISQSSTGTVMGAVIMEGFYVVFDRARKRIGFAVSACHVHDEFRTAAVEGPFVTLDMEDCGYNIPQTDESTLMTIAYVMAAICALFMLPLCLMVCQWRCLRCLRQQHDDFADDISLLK

SMILES | inhibition (Beta-secretase 1 [3]) | also measured
COCCOCOc1ccc(/C=C/C(=O)/C=C(O)/C=C/c2ccc(O)c(OC)c2)cc1OC |  | inhibition (Beta-secretase 1 [1]): 17%
O=C(/C=C(O)/C=C/c1ccccc1O)/C=C/c1ccc(O)c(O)c1 | 100% | inhibition (Beta-secretase 1 [2]): Active; IC50 (Beta-secretase 1 [4]): 250 µM
O=C(/C=C(O)/C=C/c1ccc(O)cc1)/C=C/c1ccc(O)c(O)c1 | 18% | 
COc1cc(/C=C/C(=O)/C(=C(O)/C=C/c2ccc(O)c(OC)c2)C(C)C)ccc1O | 6% | 
O=C(/C=C(O)/C=C/c1ccc(O)c(O)c1)/C=C/c1ccc(O)c(O)c1 | 25% | IC50 (Beta-secretase 1 [4]): 2200 µM
O=C(/C=C(O)/C=C/c1c[nH]c2ccccc12)/C=C/c1ccc(O)c(O)c1 | 71% | IC50 (Beta-secretase 1 [4]): 450 µM
COc1ccc(CCC(=O)C(C(C)C)C(O)CCc2ccc(OC)c(OC)c2)cc1OC (stereo unspecified) | 1% | 
O=C(/C=C(O)/C=C/c1ccc[nH]1)/C=C/c1ccc(O)c(O)c1 | 30% | 
O=C(/C=C(O)/C=C/c1ccccc1)/C=C/c1ccccc1 | 1% | 
COCCOCOc1ccc(/C=C/C(=O)/C=C(O)/C=C/c2ccc(OCOCCOC)c(OC)c2)cc1OC |  | inhibition (Beta-secretase 1 [1]): 19%
O=C(/C=C(O)/C=C/c1ccccc1)/C=C/c1ccc(O)c(O)c1 | 26% | 
COc1cc(CCC(=O)/C=C(\O)CCc2ccc(O)c(OC)c2)ccc1O |  | inhibition (Beta-secretase 1 [1]): 7%
COc1ccc(/C=C/C(=O)/C=C(O)/C=C/c2ccc(OC)c(OC)c2)cc1OC | 0% | 
COc1cc(/C=C/C(O)=C/C(=O)/C=C/c2ccc(O)cc2)ccc1O [DEMETHOXYCURCUMIN] | 35% | IC50 (Beta-secretase 1 [4]): 1600 µM
COc1ccccc1/C=C/C(O)=C/C(=O)/C=C/c1ccc(O)c(O)c1 | 47% | IC50 (Beta-secretase 1 [4]): 1400 µM
COc1cc(/C=C/C(=O)/C=C(O)/C=C/c2ccc(Br)cc2)ccc1O | 5% | 
COc1ccc(CCCC(C(=O)CCc2ccc(OC)c(OC)c2)C(C)C)cc1OC (stereo unspecified) | 5% | 
COc1cc(/C=C/C(O)=C/C(=O)/C=C/c2ccc(O[Si](C)(C)C(C)(C)C)c(OC)c2)ccc1O |  | inhibition (Beta-secretase 1 [1]): 22%
O=C(/C=C(O)/C=C/c1cccnc1)/C=C/c1ccc(O)c(O)c1 | 21% | 
COc1ccc(CCC(O)C(C(C)C)C(O)CCc2ccc(OC)c(OC)c2)cc1OC (stereo unspecified) | 9% | 
COCCOCOC(=C\C(=O)/C=C/c1ccc(OCOCCOC)c(OC)c1)/C=C/c1ccc(OCOCCOC)c(OC)c1 |  | inhibition (Beta-secretase 1 [1]): 36%
COCCOCOc1ccc(CCC(=O)CC(O)CCc2ccc(OCOCCOC)c(OC)c2)cc1OC (stereo unspecified) |  | inhibition (Beta-secretase 1 [1]): 15%
O=C(/C=C(O)/C=C/c1cccc(O)c1)/C=C/c1cccc(O)c1 | 33% | 
N#Cc1cccc(/C=C/C(O)=C/C(=O)/C=C/c2ccc(O)c(O)c2)c1 | 21% | 
COc1cc(CCC(=O)CC(O)CCc2ccc(O)c(OC)c2)ccc1O (stereo unspecified) |  | inhibition (Beta-secretase 1 [1]): 7%
COc1ccc(/C=C/C(=O)/C(=C(O)/C=C/c2ccc(OC)c(OC)c2)C(C)C)cc1OC | 4% | 
COCCOCOc1ccc(CCC(=O)/C=C(\O)CCc2ccc(OCOCCOC)c(OC)c2)cc1OC |  | inhibition (Beta-secretase 1 [1]): 17%
COCOc1ccc(/C=C/C(=O)/C=C(O)/C=C/c2ccc(OCOC)c(OC)c2)cc1OC | 7% | 
O=C(/C=C(O)/C=C/c1cccc([N+](=O)[O-])c1)/C=C/c1ccc(O)c(O)c1 | 18% | IC50 (Beta-secretase 1 [4]): 1800 µM
